Key:
Putative nitroreductase [1] = target: T1, Putative nitroreductase (Staphylococcus saprophyticus subsp. saprophyticus (strain ATCC 15305 / DSM20229 / NCIMB 8711 / NCTC 7292 / S-41), UniProt Q4A0P1); test: Substrate activity at Staphylococcus saprophyticus nitroreductase expressed in Escherichia coli assessed as retention time […] at 100 uM by HPLC analysis (0 to 5 mins at 20 % ACN, 15 to 22 min at 80% ACN, 27-32 AT 20% ACN); assay type: ADME
T1 sequence (Q4A0P1 whole entry): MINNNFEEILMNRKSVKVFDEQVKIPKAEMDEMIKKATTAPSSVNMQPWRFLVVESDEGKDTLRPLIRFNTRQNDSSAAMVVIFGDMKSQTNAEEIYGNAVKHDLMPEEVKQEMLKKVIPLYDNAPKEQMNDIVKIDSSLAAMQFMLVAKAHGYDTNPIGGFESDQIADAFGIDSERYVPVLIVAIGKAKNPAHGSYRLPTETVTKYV

PC-3 [2] = test: Cytotoxicity in human PC3 cells assessed as reduction in cell viability at 180 nM measured after 48 hrs by SRB assay; assay type: cell-based; conditions: pc-3, 48 h, 0.18 µM
Method in brief: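 They were exposed for 48 h to prodrug alone at 180 nM final, without enzyme or NADH, with 25 mM Tris-HCl as vehicle control. Cells were fixed with 12.5% TCA for 1 h at 4 °C, stained with 0.4% SRB and read at 492 nm as % cell survival, in triplicate.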

PC-3 [3] = test: Cytotoxicity against human PC3 cells assessed as reduction in cell viability measured after 48 hrs in presence of Staphylococcus saprophyticus nitroreductase and NADH by SRB assay; assay type: cell-based; conditions: PC-3, 48 h
Method in brief: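 Prodrug at 180, 18 or 1.8 nM was premixed with Ssap-NtrB (31 µg/mL final) and NADH (600 µM final; 900 µM for CB1954) in 25 mM Tris-HCl pH 7.5, then added for 48 h under aerobic conditions. Cells were fixed with 12.5% TCA, stained with SRB and read at 492 nm, in triplicate.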

[4] = Cytotoxicity against human Hep3B cells assessed as cell viability at 9 to 150 uM measured after 48 hrs by MTT assay relative to control; assay type: cell-based, Hep 3B2; conditions: read-out: Activity
Method in brief: (§1)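 Hep3B and HUVEC cells were grown in high-glucose medium with 10% heat-inactivated FBS and 2 mM glutamine at 37 °C in 5% CO2. Cells were seeded at 5x10^4 per well and left 24 h to attach. They were then exposed for 48 h to 150, 75, 39, 19 and 9 µM, with 1% DMSO as vehicle control. Viability was read by MTT at 550 nm as (OD sample/OD control)×100.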

[5] = Cytotoxicity against human HUVEC cells assessed as cell viability at 9 to 150 uM measured after 48 hrs by MTT assay relative to control; assay type: cell-based; conditions: read-out: Activity; method in brief: as §1
[6] = Cytotoxicity against human PC3 cells assessed as cell viability at 9 to 150 uM measured after 48 hrs by MTT assay relative to control; assay type: cell-based, PC-3; conditions: read-out: Activity
Method in brief: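 They were treated for 48 h at 9, 18, 39, 78 and 150 µM, with 1% DMSO as vehicle control. Viability was read by MTT at 550 nm.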

Putative nitroreductase [7] = target: T1, Putative nitroreductase; test: Substrate activity at Staphylococcus saprophyticus nitroreductase expressed in Escherichia coli assessed as retention time in the presence of NADPH at 100 uM by HPLC analysis (0 to 5 mins at 20% ACN, 25 to 35 min at 80% ACN, 40 to 45 min at 20% ACN); assay type: ADME
[8] = target: T2, Staphylococcus saprophyticus nitroreductase (Staphylococcus saprophyticus subsp. saprophyticus (strain ATCC 15305 / DSM20229 / NCIMB 8711 / NCTC 7292 / S-41), UniProt Q4A0P1); test: Substrate activity at Staphylococcus saprophyticus nitroreductase expressed in Escherichia coli assessed as half life […] at 100 uM by HPLC analysis (0 to 5 mins at 20% ACN, 25 to 35 min at 80% ACN, 40 to 45 min at 20% ACN); assay type: ADME
T2 sequence (Q4A0P1 whole entry): T1 sequence (Q4A0P1 whole entry)

Putative nitroreductase [9] = target: T1, Putative nitroreductase; test: (§2) Prodrug conversion assessed Staphylococcus saprophyticus nitroreductase expressed in Escherichia coli-mediated N,N'-(cyclohexane-1,4-diyl)bis(4-aminobenzamide) formation by measuring retention time at 100 uM incubated for 15 mins in presence of FDH cofactor regeneration system by HPLC analysis; assay type: ADME; conditions: 0.25 h
Method in brief: (§3)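 This was a coupled regeneration reaction: 100 µM substrate in Tris/Cl pH 7.5 with 5–15% DMSO, plus 100 µM NADH, 10 µM NAD+, 0.1 mg/mL BSA, 200 µM sodium formate, 30 µg/mL Ssap-NtrB and 30 µg/mL Candida methylica FDH, at 25 °C. Aliquots were taken over time, quenched 1:1 with cold acetonitrile and analysed by C18 HPLC using program II (20→80→20% ACN). Peak areas were read at 254 and 340 nm.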

Putative nitroreductase [10] = target: T1, Putative nitroreductase; test: as §2, with “4-amino-N-(4-(4-(hydroxyamino)benzamido)cyclohexyl)benzamide” for “N,N'-(cyclohexane-1,4-diyl)bis(4-aminobenzamide)”; assay type: ADME; conditions: 0.25 h; method in brief: as §3
Putative nitroreductase [11] = target: T1, Putative nitroreductase; test: as §2, with “N,N'-(cyclohexane-1,4-diyl)bis(4-(hydroxyamino)benzamide)” for “N,N'-(cyclohexane-1,4-diyl)bis(4-aminobenzamide)”; assay type: ADME; conditions: 0.25 h; method in brief: as §3
Putative nitroreductase [12] = target: T1, Putative nitroreductase; test: as §2, with “time of metabolite” for “time”; assay type: ADME; conditions: 0.25 h; method in brief: as §3
Putative nitroreductase [13] = target: T1, Putative nitroreductase; test: Prodrug conversion assessed Staphylococcus saprophyticus nitroreductase expressed in Escherichia coli-mediated N,N'-(cyclohexane-1,4-diyl)bis(4-aminobenzamide) formation at 100 uM incubated for 15 mins by HPLC analysis; assay type: ADME; conditions: 0.25 h
Putative nitroreductase [14] = target: T1, Putative nitroreductase; test: Prodrug conversion assessed Staphylococcus saprophyticus nitroreductase expressed in Escherichia coli-mediated 4-amino-N-(4-(4-(hydroxyamino)benzamido)cyclohexyl)benzamide formation at 100 uM incubated for 15 mins by HPLC analysis; assay type: ADME; conditions: 0.25 h
Putative nitroreductase [15] = target: T1, Putative nitroreductase; test: Prodrug conversion assessed Staphylococcus saprophyticus nitroreductase expressed in Escherichia coli-mediated N,N'-(cyclohexane-1,4-diyl)bis(4-(hydroxyamino)benzamide) formation at 100 uM incubated for 15 mins by HPLC analysis; assay type: ADME; conditions: 0.25 h
Putative nitroreductase [16] = target: T1, Putative nitroreductase; test: Prodrug conversion assessed Staphylococcus saprophyticus nitroreductase expressed in Escherichia coli-mediated 4-(hydroxyamino)-N-(4-(4-nitrobenzamido)cyclohexyl)benzamide formation at 100 uM incubated for 15 mins by HPLC analysis; assay type: ADME; conditions: 0.25 h
[17] = Solubility of the compound in 15% DMSO; assay type: physicochemical
Putative nitroreductase [18] = target: T1, Putative nitroreductase; test: Prodrug conversion assessed Staphylococcus saprophyticus nitroreductase expressed in Escherichia coli-mediated (4-(hydroxyamino)phenyl)(morpholino)methanone metabolite formation by measuring retention time of metabolite at 100 uM incubated for 15 mins by HPLC analysis; assay type: ADME; conditions: 0.25 h
Method in brief: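 Recombinant Ssap-NtrB, Ni-column purified, was used at 2.5 µg/mL. Substrate at 100 µM was reacted with 200 µM NADH in 25 mM Tris/Cl pH 7.5 with 10% DMSO at 25 °C for 15 min. The reaction was stopped 1:1 with cold acetonitrile and run on C18 RP-HPLC at 1 mL/min with a 20–80% ACN gradient. Peaks were detected at 254 and 340 nm.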

Row | SMILES | Retention_time (Putative nitroreductase [1]) [min] | Activity (PC-3 [2]) | IC50 (PC-3 [3]) [nM] | viability at 48 h, up to 150 µM [4] [%] | viability at 48 h, up to 150 µM [5] [%] | viability at 48 h, up to 150 µM [6] [%] | Retention_time (Putative nitroreductase [7]) [min] | half-life at 100 µM [8] [h] | Retention_time (Putative nitroreductase [9]) [min] | Retention_time (Putative nitroreductase [10]) [min] | Retention_time (Putative nitroreductase [11]) [min] | Retention_time (Putative nitroreductase [12]) [min] | Drug metabolism (Putative nitroreductase [13]) | Drug metabolism (Putative nitroreductase [14]) | Drug metabolism (Putative nitroreductase [15]) | Drug metabolism (Putative nitroreductase [16]) | solubility [17] | Retention_time (Putative nitroreductase [18]) [min]
1 | O=C(NC1CCC(NC(=O)c2ccc([N+](=O)[O-])cc2)CC1)c1ccc([N+](=O)[O-])cc1 (stereo not drawn) | 19.96 | Non-Toxic | 1.79 | > 80 | > 80 | > 80 | 19.2 | < 1.5 | 13.48 | 13.48 | 13.48 | 13.48 | Metabolite_Notdetected | Metabolite_Notdetected | Metabolite_Notdetected | Metabolite_Detected | Soluble | 
2 | O=C(c1ccc(NO)cc1)N1CCOCC1 |  |  |  |  |  |  |  |  |  |  |  |  |  |  |  |  |  | 11.71
